Residue numbers refer to the chain shown, from its start.
How the values were obtained:
[1] = molecular target: T1, OfHex1 (chitinolytic β-GlcNAcase) (Ostrinia furnacalis, UniProt Q06GJ0); assay: Inhibition of OfHex1, pNP-β-GlcNAc substrate, Dixon plots; format: biochemical
T1 sequence (Q06GJ0 23-594): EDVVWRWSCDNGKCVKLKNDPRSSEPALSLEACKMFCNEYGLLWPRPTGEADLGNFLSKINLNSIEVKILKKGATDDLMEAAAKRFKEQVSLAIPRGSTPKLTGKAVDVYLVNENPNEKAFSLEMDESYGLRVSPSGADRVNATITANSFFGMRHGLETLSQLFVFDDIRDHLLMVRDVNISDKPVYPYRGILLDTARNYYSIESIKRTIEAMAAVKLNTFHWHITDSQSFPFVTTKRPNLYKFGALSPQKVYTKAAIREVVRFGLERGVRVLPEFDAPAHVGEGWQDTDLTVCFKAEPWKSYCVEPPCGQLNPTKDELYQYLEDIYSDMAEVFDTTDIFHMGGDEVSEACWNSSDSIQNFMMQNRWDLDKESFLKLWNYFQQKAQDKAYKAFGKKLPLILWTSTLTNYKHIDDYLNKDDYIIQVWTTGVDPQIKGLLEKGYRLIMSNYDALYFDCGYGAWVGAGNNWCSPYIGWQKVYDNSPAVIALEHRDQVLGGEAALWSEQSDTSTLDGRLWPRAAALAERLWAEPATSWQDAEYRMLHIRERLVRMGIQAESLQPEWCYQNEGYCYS
Outline: (§1)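 Recombinant O. furnacalis OfHex1, recombinant S. marcescens SmChb and purchased T. viride TvHex were assayed at 25°C with pNP-β-GlcNAc in 20 mM sodium phosphate, pH 6.0. After incubation, 0.5 M Na2CO3 was added and A405 measured. Ki used substrate at 0.075, 0.125 and 0.2 mM and an enzyme-specific inhibitor range. Ki and inhibition type came from linear Dixon-plot fitting.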

OfHex1 (W490A) = molecular target: T2, OfHex1 (W490A) (Ostrinia furnacalis, UniProt Q06GJ0, W490A); assay: Inhibition of mutant OfHex1-W490A; format: biochemical
T2 sequence (Q06GJ0 23-594 W490A): T1 sequence (Q06GJ0 23-594) with W468A
Outline: (§2)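 Purchased bovine Hex, recombinant O. furnacalis OfHex2 and the OfHex1 W490A mutant were assayed at 25°C with pNP-β-GlcNAc. Reactions were stopped with 0.5 M Na2CO3 and A405 was recorded. Where Ki was determined, substrate was 0.075, 0.125 and 0.2 mM, with values from linear Dixon-plot fits. W490A was also tested at 100 µM inhibitor.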

[2] = molecular target: HsHex (human glycoconjugate-lytic β-GlcNAcase) (Homo sapiens, UniProt P07686); assay: Inhibition of HsHex, pNP-β-GlcNAc substrate, Dixon plots; format: biochemical
HsHex (human glycoconjugate-lytic β-GlcNAcase), sequence (P07686 122-311 limits assumed): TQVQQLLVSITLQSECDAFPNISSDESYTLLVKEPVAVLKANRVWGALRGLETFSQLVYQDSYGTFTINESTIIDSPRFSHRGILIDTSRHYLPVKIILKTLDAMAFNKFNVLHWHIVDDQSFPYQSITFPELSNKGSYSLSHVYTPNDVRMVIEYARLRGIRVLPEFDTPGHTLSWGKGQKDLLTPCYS
HsHex (human glycoconjugate-lytic β-GlcNAcase), sequence (P07686 315-556 limits assumed): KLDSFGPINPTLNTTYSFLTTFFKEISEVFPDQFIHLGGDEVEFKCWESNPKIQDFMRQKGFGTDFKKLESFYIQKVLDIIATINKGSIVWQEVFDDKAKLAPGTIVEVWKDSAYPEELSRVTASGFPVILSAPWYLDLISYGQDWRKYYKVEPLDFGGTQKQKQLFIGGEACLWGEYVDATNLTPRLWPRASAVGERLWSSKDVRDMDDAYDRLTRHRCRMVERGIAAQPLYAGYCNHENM

[3] = molecular target: T3, SpHex (chitinolytic β-GlcNAcase) (Streptomyces plicatus, UniProt O85361); assay: Inhibition of SpHex; format: biochemical
T3 sequence (O85361 1-506): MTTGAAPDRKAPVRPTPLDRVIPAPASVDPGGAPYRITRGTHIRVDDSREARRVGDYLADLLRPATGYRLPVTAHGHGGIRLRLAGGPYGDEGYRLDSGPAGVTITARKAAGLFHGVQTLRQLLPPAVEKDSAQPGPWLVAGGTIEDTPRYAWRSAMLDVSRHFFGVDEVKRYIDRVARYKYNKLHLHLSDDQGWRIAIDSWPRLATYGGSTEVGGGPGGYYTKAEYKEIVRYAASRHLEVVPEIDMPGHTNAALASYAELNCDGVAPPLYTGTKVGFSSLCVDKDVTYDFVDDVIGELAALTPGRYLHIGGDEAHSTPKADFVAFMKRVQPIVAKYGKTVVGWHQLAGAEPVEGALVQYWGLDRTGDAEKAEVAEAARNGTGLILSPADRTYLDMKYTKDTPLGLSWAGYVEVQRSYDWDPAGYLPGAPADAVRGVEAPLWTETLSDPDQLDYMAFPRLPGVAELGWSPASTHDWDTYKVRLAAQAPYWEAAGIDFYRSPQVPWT

[4] = molecular target: TvHex (chitinolytic β-GlcNAcase); assay: Inhibition of TvHex; format: biochemical, Trichoderma viride; conditions: read-out: Ki for TvHex; pNP-β-GlcNAc, pH 6.0
Outline: as §1

[5] = tested on: CeHex (glycoconjugate-lytic β-GlcNAcase); assay: Inhibition of CeHex; format: biochemical, Canavalia ensformis
[6] = molecular target: T4, SmChb (chitinolytic β-GlcNAcase) (Serratia marcescens, UniProt Q54468); assay: Inhibition of SmChb; format: biochemical
T4 sequence (Q54468 28-885): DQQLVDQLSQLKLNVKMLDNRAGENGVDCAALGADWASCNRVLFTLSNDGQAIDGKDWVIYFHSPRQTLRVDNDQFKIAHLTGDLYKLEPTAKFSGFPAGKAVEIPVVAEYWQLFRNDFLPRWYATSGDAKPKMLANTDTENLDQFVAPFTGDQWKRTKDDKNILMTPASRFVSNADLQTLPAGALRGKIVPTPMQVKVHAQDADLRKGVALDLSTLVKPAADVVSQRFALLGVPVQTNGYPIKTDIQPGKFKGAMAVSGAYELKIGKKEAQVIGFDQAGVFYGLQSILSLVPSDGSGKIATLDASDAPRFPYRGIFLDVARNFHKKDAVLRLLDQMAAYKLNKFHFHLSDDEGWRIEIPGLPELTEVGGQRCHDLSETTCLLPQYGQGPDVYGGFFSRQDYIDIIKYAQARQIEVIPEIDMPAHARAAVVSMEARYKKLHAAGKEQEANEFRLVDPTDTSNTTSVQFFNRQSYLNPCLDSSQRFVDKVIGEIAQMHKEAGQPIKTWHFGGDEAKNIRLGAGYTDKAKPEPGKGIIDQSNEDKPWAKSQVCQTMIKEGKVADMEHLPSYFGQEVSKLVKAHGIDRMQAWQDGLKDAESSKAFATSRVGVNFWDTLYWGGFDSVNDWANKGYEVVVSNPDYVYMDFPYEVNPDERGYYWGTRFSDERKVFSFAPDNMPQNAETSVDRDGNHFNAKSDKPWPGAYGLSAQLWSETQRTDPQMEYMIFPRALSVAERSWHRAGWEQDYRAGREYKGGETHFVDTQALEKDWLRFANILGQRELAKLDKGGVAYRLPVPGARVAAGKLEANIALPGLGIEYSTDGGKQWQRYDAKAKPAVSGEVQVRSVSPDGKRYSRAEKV
Outline: as §1

[7] = tested on: BoHex (glycoconjugate-lytic β-GlcNAcase); assay: Inhibition of BoHex; format: biochemical, bovine
Outline: as §2

[8] = tested on: OfHex2 (glycoconjugate-lytic β-GlcNAcase); assay: Inhibition of OfHex2; format: biochemical, O. furnacalis
Outline: as §2

[9] = tested on: glycoconjugate-lytic β-GlcNAcases from plant and human; conditions: cited from earlier work

Compound | Ki [1] [µM] | Type of inhibition toward OfHex1 (Dixon plots) [1] | Ki (OfHex1 (W490A)) [µM] | Inhibition of OfHex1-W490A at 100 µM (OfHex1 (W490A); 100 µM) | Ki [2] [µM] | Type of inhibition toward HsHex (Dixon plots) ([2]; Dixon plots) | Ki [3] [µM] | Ki [4] [µM] | Inhibition of CeHex [5] | Ki [6] [µM] | Inhibition of BoHex [7] | Increment in inhibitory activity against OfHex1 compared to Q1 ([1]; Q2 versus Q1, from Ki) [fold] | Inhibition of OfHex2 [8] | Inhibition of HsHex at 100 µM ([2]; 100 µM) | Activity toward glycoconjugate-lytic β-GlcNAcases from plant and human [9]
Cc1nnc(CNCCN2C(=O)c3cccc4cccc(c34)C2=O)s1 [Q1, 2-(2-(((5-methyl-1,3,4-thiadiazol-2-yl)methyl)amino)ethyl)-1H-benzo[de]isoquinoline-1,3(2H)-dione] | 4.28 | competitive inhibitor | > 100 | could not inhibit | 2.15 | competitive inhibitor | – | – | – | – | – | – | – | – | –
Cc1nnc(CNCCN2C(=O)c3cccc4c(N(C)C)ccc(c34)C2=O)s1 [Q2, 6-(dimethylamino)-2-(2-(((5-methyl-1,3,4-thiadiazol-2-yl)methyl)amino)ethyl)-1H-benzo[de]isoquinoline-1,3(2H)-dione] | 0.31 | competitive | > 100 | – | > 100 | – | 74.8 | 25 | does not inhibit | 8.25 | does not inhibit | 13 | does not inhibit | does not inhibit | –
CC(=O)NC1C(O)O[C@H](CO)[C@@H](O[C@@H]2O[C@H](CO)[C@@H](O[C@@H]3O[C@H](CO)[C@@H](O[C@H]4O[C@H](CO)[C@@H](O)[C@H](O)[C@H]4[N+](C)(C)C)[C@H](O)[C@H]3NC(C)=O)[C@H](O)[C@H]2NC(C)=O)[C@@H]1O (stereo partly shown) [TMG-chitotriomycin] | – | – | – | – | – | – | – | – | – | – | – | – | – | – | not active
